Measurements taken from ChEMBL document CHEMBL1138155, “A lactosylated steroid contributes in vivo therapeutic benefits in experimental models of mouse lymphoma and human glioblastoma” (J Med Chem, 2006).

Tests used:
HCT-15 = assay: Cytotoxicity against human HCT15 colon cancer cell line; type: functional, cell-based
In short: (§1)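 Colorimetric MTT assay on cultured human cancer cells after 3 days of continuous drug exposure. IC50 is the concentration that reduces overall cell-population growth by 50% relative to untreated cells.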

U373 MG [1] = assay: Antimigratory activity against human U373 glioblastoma cell line at 100 nM after 12h; type: functional, U-373MG ATCC
In short: (§2)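 Computer-assisted videomicroscopy tracking of living cultured cells, one image every 4 min over 24 h; migration scored as maximum relative distance from origin (MRDO) per cell, read at 12 or 22 h with compound at 100 nM or without (control). Control normalized to 0%. Triplicate analyses, 121–184 cells per condition; mean ± standard error.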

PC-3 [2] = assay: Cytotoxicity against human PC3 prostate cancer cell line; type: functional, cell-based; in short: as §1
PC-3 [3] = assay: Antimigratory activity against human PC3 prostate cancer cell line at 100 nM after 22h; type: functional; conditions: PC-3, 22 h; in short: as §2
A549 [4] = assay: Antimigratory activity against human A549 NSCLC cell line at 100 nM after 22h; type: functional; conditions: A549, 22 h; in short: as §2
U373 MG [5] = assay: Antimigratory activity against human U373 glioblastoma cell line at 100nM after 22h; type: functional, U-373MG ATCC; in short: as §2
A549 [6] = assay: Antimigratory activity against human A549 NSCLC cell line at 100 nM after 12h; type: functional; conditions: A549, 12 h; in short: as §2
A549 [7] = assay: Cytotoxicity against human A549 NSCLC cell line; type: functional, cell-based; in short: as §1
PC-3 [8] = assay: Antimigratory activity against human PC3 prostate cancer cell line at 100 nM after 12h; type: functional; conditions: PC-3, 12 h; in short: as §2
Mus musculus = assay: Toxicity in mice at 160 mg/kg, ip 28 days post dose; type: organism-based; parameters: dose 160 mg/kg, route intraperitoneal; conditions: in vivo, 672 h
In short: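 Healthy, non-tumor-grafted mice received a single acute ip dose of 160 mg/kg. Body weight and survival were recorded over at least 28 days after dosing to detect toxic effects.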

U373 MG [9] = assay: Cytotoxicity against human U373 glioblastoma cell line; type: functional, cell-based, U-373MG ATCC; in short: as §1
Hs 683 = assay: Cytotoxicity against human Hs683 cancer cell line; type: functional, cell-based; in short: as §1
MCF7 = assay: Cytotoxicity against human MCF7 breast cancer cell line; type: functional, cell-based; in short: as §1

Structure (SMILES) | IC50 (HCT-15) | inhibition at 0.1 µM (U373 MG [1]) | IC50 (PC-3 [2]) | inhibition at 0.1 µM (PC-3 [3]) | inhibition at 0.1 µM (A549 [4]) | inhibition at 0.1 µM (U373 MG [5]) | inhibition at 0.1 µM (A549 [6]) | IC50 (A549 [7]) | inhibition at 0.1 µM (PC-3 [8]) | Activity (Mus musculus) | IC50 (U373 MG [9]) | IC50 (Hs 683) | IC50 (MCF7)
COc1ccc(OC)c([C@@H]2C[C@H]3[C@@H]4CC=C5C[C@@H](O[C@H]6O[C@@H](C)[C@@H](O)[C@@H](O)[C@@H]6O)CC[C@]5(C)[C@H]4CC[C@]3(C)[C@H]2[C@H](C)O[C@H]2O[C@@H](C)[C@@H](O)[C@@H](O)[C@@H]2O)c1 | > 10 µM | -4% | > 10 µM | -45% | -4% | -4% | -6% | > 10 µM | -41% | Non-toxic | > 10 µM | > 10 µM | > 10 µM
COc1ccc(OC)c([C@@H]2C[C@H]3[C@@H]4CC=C5C[C@@H](O[C@@H]6O[C@H](CO)[C@@H](O)[C@H](O)[C@H]6NC(C)=O)CC[C@]5(C)[C@H]4CC[C@]3(C)[C@H]2C(C)=O)c1 | > 10 µM | -17% | > 10 µM | 12% | -39% | -3% | -39% | > 10 µM | 11% | Non-toxic | > 10 µM | > 10 µM | > 10 µM
COc1ccc(OC)c([C@@H]2C[C@H]3[C@@H]4CC=C5C[C@@H](O[C@@H]6O[C@H](CO)[C@H](O)[C@H](O)[C@H]6O)CC[C@]5(C)[C@H]4CC[C@]3(C)[C@H]2C(C)=O)c1 | > 10 µM | 8% | > 10 µM | -8% | 4% | 1% | 2% | > 10 µM | 7% | Non-toxic | > 10 µM | > 10 µM | > 10 µM
COc1ccc(OC)c([C@@H]2C[C@H]3[C@@H]4CC=C5C[C@@H](O[C@@H]6O[C@H](CO)[C@@H](O[C@@H]7O[C@H](CO)[C@@H](O)[C@H](O)[C@H]7O)[C@H](O)[C@H]6O)CC[C@]5(C)[C@H]4CC[C@]3(C)[C@H]2C(C)=O)c1 | > 10 µM | 8% | > 10 µM | -7% | -34% | -9% | -30% | > 10 µM | 13% | Non-toxic | > 10 µM | > 10 µM | > 10 µM
COc1ccc(OC)c([C@@H]2C[C@H]3[C@@H]4CC=C5C[C@@H](O[C@H]6O[C@H](CO[C@@H]7O[C@H](CO)[C@@H](O)[C@H](O)[C@H]7O)[C@@H](O)[C@H](O)[C@H]6O)CC[C@]5(C)[C@H]4CC[C@]3(C)[C@H]2C(C)=O)c1 | > 10 µM | 0% | > 10 µM | -1% | -4% | -1% | 0% | > 10 µM | 11% | Non-toxic | > 10 µM | > 10 µM | > 10 µM
COc1ccc(OC)c([C@@H]2C[C@H]3[C@@H]4CC=C5C[C@@H](O[C@@H]6O[C@H](CO[C@H]7O[C@H](CO)[C@@H](O)[C@H](O)[C@H]7O)[C@@H](O)[C@H](O)[C@H]6O)CC[C@]5(C)[C@H]4CC[C@]3(C)[C@H]2C(C)=O)c1 | > 10 µM | -18% | > 10 µM | -9% | -40% | -18% | -34% | > 10 µM | -7% | Non-toxic | > 10 µM | > 10 µM | > 10 µM
COc1ccc(OC)c([C@@H]2C[C@H]3[C@@H]4CC=C5C[C@@H](O)CC[C@]5(C)[C@H]4CC[C@]3(C)[C@H]2C(C)=O)c1 | > 10 µM | 2% | > 10 µM | 10% | 6% | 7% | 0% | > 10 µM | 5% | Non-toxic | > 10 µM | > 10 µM | > 10 µM
COc1ccc(OC)c([C@@H]2C[C@H]3[C@@H]4CC=C5C[C@@H](O[C@@H]6O[C@H](CO[C@H]7O[C@H](CO)[C@@H](O)[C@H](O)[C@H]7O)[C@@H](O)[C@H](O)[C@H]6O)CC[C@]5(C)[C@H]4CC[C@]3(C)[C@H]2[C@H](C)O[C@@H]2O[C@H](CO[C@H]3O[C@H](CO)[C@@H](O)[C@H](O)[C@H]3O)[C@@H](O)[C@H](O)[C@H]2O)c1 | > 10 µM | -14% | > 10 µM | 10% | 0% | -9% | 9% | > 10 µM | 8% | Non-toxic | > 10 µM | > 10 µM | > 10 µM
COc1ccc(OC)c([C@@H]2C[C@H]3[C@@H]4CC=C5C[C@@H](O[C@H]6O[C@@H](C)[C@@H](O)[C@@H](O)[C@@H]6O)CC[C@]5(C)[C@H]4CC[C@]3(C)[C@H]2C(C)=O)c1 | > 10 µM | -25% | > 10 µM | -15% | -8% | -38% | -8% | > 10 µM | -23% | Non-toxic | > 10 µM | > 10 µM | > 10 µM
COc1ccc(OC)c([C@@H]2C[C@H]3[C@@H]4CC=C5C[C@@H](O[C@H]6O[C@H](CO)[C@@H](O[C@@H]7O[C@H](CO)[C@H](O)[C@H](O)[C@H]7O)[C@H](O)[C@H]6O)CC[C@]5(C)[C@H]4CC[C@]3(C)[C@H]2C(C)=O)c1 | > 10 µM | -29% | > 10 µM | -34% | -5% | -31% | 8% | > 10 µM | -51% | Non-toxic | > 10 µM | > 10 µM | > 10 µM
COc1ccc(OC)c([C@@H]2C[C@H]3[C@@H]4CC=C5C[C@@H](O)CC[C@]5(C)[C@H]4CC[C@]3(C)[C@H]2[C@H](C)O)c1 | > 10 µM | – | > 10 µM | – | – | – | – | > 10 µM | – | Non-toxic | > 10 µM | > 10 µM | > 10 µM
COc1ccc(OC)c([C@@H]2C[C@H]3[C@@H]4CC=C5C[C@@H](O[C@@H]6O[C@H](CO)[C@@H](O[C@@H]7O[C@H](CO)[C@@H](O)[C@H](O)[C@H]7O)[C@H](O)[C@H]6O)CC[C@]5(C)[C@H]4CC[C@]3(C)[C@H]2[C@H](C)O[C@@H]2O[C@H](CO)[C@@H](O[C@@H]3O[C@H](CO)[C@@H](O)[C@H](O)[C@H]3O)[C@H](O)[C@H]2O)c1 | > 10 µM | -8% | > 10 µM | -17% | 3% | 4% | 4% | > 10 µM | 9% | Non-toxic | > 10 µM | > 10 µM | > 10 µM
COc1ccc(OC)c([C@@H]2C[C@H]3[C@@H]4CC=C5C[C@@H](O[C@H]6O[C@H](CO)[C@@H](O[C@@H]7O[C@H](CO)[C@H](O)[C@H](O)[C@H]7O)[C@H](O)[C@H]6O)CC[C@]5(C)[C@H]4CC[C@]3(C)[C@H]2[C@H](C)O[C@H]2O[C@H](CO)[C@@H](O[C@@H]3O[C@H](CO)[C@H](O)[C@H](O)[C@H]3O)[C@H](O)[C@H]2O)c1 | > 10 µM | -12% | > 10 µM | 15% | -12% | -13% | -26% | > 10 µM | 14% | Non-toxic | > 10 µM | > 10 µM | > 10 µM
COc1ccc(OC)c([C@@H]2C[C@H]3[C@@H]4CC=C5C[C@@H](O[C@H]6O[C@H](CO)[C@@H](O[C@H]7O[C@H](CO)[C@@H](O)[C@H](O)[C@H]7O)[C@H](O)[C@H]6O)CC[C@]5(C)[C@H]4CC[C@]3(C)[C@H]2C(C)=O)c1 | > 10 µM | 2% | > 10 µM | -5% | 5% | -8% | 10% | > 10 µM | -5% | Non-toxic | > 10 µM | > 10 µM | > 10 µM
